Fibroblast inh: blocks proliferation of human lung fibroblasts; LL 47 human lung fibroblast viability, ATP luminescence; hits give low values; viability, % at 10 µM; 85,000 compounds, 1.1% hits;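 active = viability at or below 50% in the single dose screen; inactive = viability above 50%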;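 also: compound exposure lasted 72 h before the ATP readout; 100% = median luminescence of untreated cell-only wells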
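Material: human LL 47 lung fibroblast cells; quantity: 1,150 cells/well; medium: IMEM plus 15% FBS; doses: 0.1% DMSO in all compound wells; timing: overnight attachment after seeding, then 72 h compound exposure at 37 °C; detection: CellTiter-Glo luminescence; measure: % viability of median cell-only signal; controls: cell-only wells, no compound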
PTEN del growth: suppresses growth of cells with PTEN deletion | HCT116 PTEN-null viability, CellTiter-Glo, 60 h; hits give low values | 140,000 compounds, 1.2% hits | viability, % at 10 µM;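 active = viability at or below a set limit, 4 SD under the median of all tested compounds, cut at about 3.7% in these data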;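 also: PTEN knockout HCT116 line with beta catenin targeted HCT116 as companion control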
HUVEC prolif 384: human endothelial cell proliferation inhibition; HUVEC proliferation, CellTiter-Glo luminescence, 72 h; hits give low values; AID 648; 86,000 compounds, 1.1% hits; viability, % at 10 µM (by protocol);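 active = viability at or below 30%; inactive = viability above 30%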;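 also: 100% = median luminescence of DMSO-only cell control wells on each plate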
HCT116 bCat-KO: beta-catenin-lacking colon tumor cell growth suppression; viability, % at 10 µM; 140,000 compounds, 1.5% hits; HCT116 beta-catenin knockout viability, CellTiter-Glo, 60 h; hits give low values;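 active = viability at or under a set limit, the compound median less 4 SD, cut at about 6% in these data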;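 also: 0% = Hyamine 1622 control at 20 µM and 100% = untreated cell control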
H69AR inhibit: growth inhibitors of human H69AR lung tumor cells; H69AR lung tumor viability, ATP luminescence, 72 h; hits give low values; viability, % at 10 µM; 85,000 compounds, 6% hits; AID 598;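 active = viability at or below 40%; inactive = viability above 40%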;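 also: multidrug resistant small cell line overexpressing MRP-1 efflux transporter; 100% = mean luminescence of untreated control wells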
Pyk2 oligo antag: blocks oligomerization of human Pyk2 in cells; Q14289; Q293 cells, Pyk2 FERM NanoBiT luminescence; hits give low values; 99,000 compounds, 0.83% hits; AID 1347419; z-score (the deposit names both 25 µM and 10 µM);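 active = Z-score of -3 or lower, scaled per plate to the spread of control and sample wells; inactive = z-score above -3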;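 also: negative z-score means lost luminescence so less FERM oligomerization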
Target sequence (Q14289 whole entry, looked up): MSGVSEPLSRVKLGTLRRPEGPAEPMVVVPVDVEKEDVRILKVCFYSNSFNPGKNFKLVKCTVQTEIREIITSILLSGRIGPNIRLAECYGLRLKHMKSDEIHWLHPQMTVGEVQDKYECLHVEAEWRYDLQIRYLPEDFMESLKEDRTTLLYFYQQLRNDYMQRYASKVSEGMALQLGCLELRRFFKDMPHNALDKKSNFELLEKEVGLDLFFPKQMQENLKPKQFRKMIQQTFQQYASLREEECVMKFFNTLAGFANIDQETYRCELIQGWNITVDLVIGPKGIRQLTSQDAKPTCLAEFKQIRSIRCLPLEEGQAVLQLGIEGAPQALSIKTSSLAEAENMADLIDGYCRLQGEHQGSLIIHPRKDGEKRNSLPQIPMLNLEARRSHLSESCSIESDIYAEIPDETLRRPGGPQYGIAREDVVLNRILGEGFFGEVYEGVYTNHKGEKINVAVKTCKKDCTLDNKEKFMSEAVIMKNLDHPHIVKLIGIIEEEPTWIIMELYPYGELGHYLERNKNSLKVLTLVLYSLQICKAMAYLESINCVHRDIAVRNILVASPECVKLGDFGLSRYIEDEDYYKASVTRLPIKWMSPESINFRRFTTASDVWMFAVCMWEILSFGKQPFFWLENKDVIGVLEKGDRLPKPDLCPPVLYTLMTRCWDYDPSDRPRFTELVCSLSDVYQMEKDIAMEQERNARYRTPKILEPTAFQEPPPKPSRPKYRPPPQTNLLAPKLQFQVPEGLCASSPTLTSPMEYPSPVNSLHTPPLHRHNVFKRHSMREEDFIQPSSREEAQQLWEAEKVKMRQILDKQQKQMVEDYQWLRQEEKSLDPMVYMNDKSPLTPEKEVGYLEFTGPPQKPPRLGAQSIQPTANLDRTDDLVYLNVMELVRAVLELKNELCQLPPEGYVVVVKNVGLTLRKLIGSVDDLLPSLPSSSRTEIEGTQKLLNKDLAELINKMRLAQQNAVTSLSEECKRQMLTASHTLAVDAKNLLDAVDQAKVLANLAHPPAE
An asterisk follows results filed as active; · = no result given. Only a selection was taken, and hits are over-represented in it overall.

SMILES	Fibroblast inh	PTEN del growth	HUVEC prolif 384	HCT116 bCat-KO	H69AR inhibit	Pyk2 oligo antag
Cc1ccc(-c2c(C#N)c(N)n3c(nc4ccccc43)c2C#N)cc1	·	4.7	·	7.2	·	-4.02*
CCN(CC(=O)NC(c1ccccc1)c1ccccc1)Cc1nc2ccccc2c(=O)[nH]1	99.0	83.7	87.6	80.5	53.4	-0.6
CCCc1nc([N+](=O)[O-])c(S(=O)(=O)c2ccccc2)n1CC(C)C	·	2.9*	·	3.3*	·	·
Cc1ccc(Oc2ccc(-c3nnc(-c4ccccc4)o3)cc2[N+](=O)[O-])cc1C	·	88.2	·	89.2	·	·
CC1(C(=O)NCc2ccccn2)C=CCN1C(=O)c1ccccc1 (stereo not drawn)	·	75.2	·	73.2	·	·
O=C1CN(C(=O)c2ccccn2)c2ccccc2N1	92.1	99.0	102.6	102.3	91.7	0.02
COc1ccc(C(CC(=O)O)NC(=O)Cc2ccccc2)cc1OC (stereo not drawn)	108.2	100.0	116.9	95.2	108.1	·
CN(C)C(=O)c1ccc(NC(=O)c2cccnc2)cc1	93.0	107.6	103.5	99.6	39.1*	-0.24
CC(C)NC(=S)N/N=C/c1ccc2c(c1)OCCO2	·	92.3	·	103.5	·	·
Cc1nn(-c2ccccc2)c2c1/C(=N/O)CC(C)(C)C2	96.8	80.0	105.5	86.7	30.0*	-0.66
O=c1c(C(c2nnnn2C2CCCCC2)N2CCCCC2)coc2ccc(Cl)cc12 (stereo not drawn)	93.6	80.8	63.5	88.6	18.2*	0.16
COC(=O)c1ccccc1NC(=O)COC(C)=O	·	80.3	101.4	73.8	6.0*	0.1
CC(C)(C)c1ccc(C(=O)NCC(=O)OCc2ccc([N+](=O)[O-])cc2)cc1	·	115.1	·	95.5	·	·
CCC(C(=O)O/N=C(\N)c1ccccc1)c1ccccc1 (stereo not drawn)	73.7	93.4	75.0	85.1	1.2*	0.05
COc1ccc2nc(Nc3nc(CSc4nc5ccccc5[nH]4)cc(=O)[nH]3)nc(C)c2c1	·	6.5	·	6.1*	·	·
COc1cccc(/C=N/NC(=O)CSc2nnc(C)n2-c2ccccc2)c1O	·	10.1	·	6.9	·	0.79
CN1CCN(CC(=O)N2CCn3c4c(c5cc(C6CCCCC6)ccc53)CCCC42)CC1 (stereo not drawn)	1.9*	1.6*	2.7*	1.3*	1.1*	-0.85
O=Cc1c(Sc2ccccc2)nc2ccccn2c1=O	64.3	60.1	69.0	46.1	2.6*	-0.97
CCn1cc(C(=O)NCc2ccco2)c(=O)c2cc(S(=O)(=O)N3CCC(C)CC3)ccc21	92.1	62.0	43.6	53.6	67.6	-0.63
COc1ccc(C2C(Oc3ccccc3)C(=O)N2c2cc(C)ccc2C)cc1OC (stereo not drawn)	·	64.1	·	64.3	·	-1.48
COc1cc2c(cc1OC)C(C1C(=O)CCCC1=O)N(C(=O)CCl)CC2 (stereo not drawn)	·	98.6	·	93.9	·	·
CCN1CCN(c2cc(C)c3cc(NC(=O)c4ccc5c(c4)OCO5)ccc3n2)CC1	·	34.8	·	12.0	·	·
Cn1c2ccccc2c(=O)c2c(=O)n(C3CCCCC3)c(-c3cccs3)nc21	40.6*	13.9	53.6	24.8	34.2*	-1.19
COc1ccc(OCC(O)Cn2c(Br)nc3c2c(=O)[nH]c(=O)n3C)cc1 (stereo not drawn)	98.2	19.4	94.0	28.2	35.4*	-0.9
N#C/C(=C(/O)COC(=O)CSc1ccc2ccccc2c1)c1nc2ccccc2[nH]1	·	5.2	·	7.5	·	0.47
SMILES	Fibroblast inh	PTEN del growth	HUVEC prolif 384	HCT116 bCat-KO	H69AR inhibit	Pyk2 oligo antag
CCOC(=O)C1=C(O)c2ccccc2C(=O)/C1=C\c1ccc(CC)cc1	·	67.8	·	74.3	·	-0.87
Cc1ccc2c(c1)c(=O)c1c3n2CCN(C(=O)CCl)C3CC1 (stereo not drawn)	2.0*	92.8	8.9*	92.2	1.5*	0.86
CCOC(=O)Cc1csc(NC(=O)c2c(O)c3ccccc3n(CC(C)C)c2=O)n1	103.7	15.8	86.1	18.8	16.9*	-0.6
Cc1nn(-c2ccc(Cl)cc2)c2sc(C(=O)N3CCN(c4ccccn4)CC3)cc12	95.8	94.6	35.6	92.0	21.0*	0.11
CCn1c(SCC(=O)Nc2nc(-c3ccc(C)cc3)cs2)nnc1-c1ccccc1O	97.2	19.3	69.6	15.3	29.4*	-2.9
CCOC(=O)N1CCC(NC(=O)c2ccc3c(c2)N(Cc2ccc(F)cc2)CCS3)CC1	98.2	34.0	82.8	32.4	23.5*	·
CCOC(=O)c1c(NC(=O)CSc2nnnn2-c2ccc3c(c2)OCCO3)sc(C)c1C	86.8	81.8	92.7	76.8	36.1*	-0.55
CCCCNCc1cc(Br)c(OCc2cccs2)c(OC)c1	·	1.3*	·	1.4*	·	0.93
Cc1cc(/C=C2/SC(=O)NC2=O)c(C)n1-c1ccc(N2CCOCC2)cc1	·	72.9	·	79.2	·	·
Cc1nc(-c2ccccc2)nc2[nH]c(-c3ccccc3)cc(=O)c12	96.1	86.9	55.2	91.4	14.8*	-0.72
Cc1nc(S(=O)(=O)N(C)c2ccccc2)c(C#N)c(C)c1Cl	39.4*	4.1	83.4	3.3*	4.2*	-0.31
Cc1ccccc1C(OCCN(C(C)C)C(C)C)c1ccccc1 (stereo not drawn)	·	73.1	·	68.2	·	·
COc1ccc(CNC(=O)/C(C#N)=C2\N=C(NC(=O)c3cccs3)c3ccccc32)cc1	·	88.4	·	92.2	·	·
O=C(OCC1COc2ccccc2O1)c1c(F)cccc1F (stereo not drawn)	96.1	104.5	88.6	98.4	102.1	-0.36
CCOC(=O)Cc1c(C)nc2c(C#N)c[nH]n2c1=O	96.5	102.4	97.9	115.5	97.6	-0.53
CCOC(=O)N1CCN(C(=O)c2ccc3c(c2)N(CC)CCS3)CC1	97.3	102.8	91.9	91.5	87.9	·
COc1cc2cc(C(c3nnnn3C3CCCC3)N3CCCCC3)c(=O)[nH]c2cc1OC (stereo not drawn)	94.7	97.9	90.7	93.2	89.6	1.28
O=C(Nc1nc(-c2cccs2)cs1)c1ccc(Cl)s1	98.0	50.5	42.5	51.3	3.6*	·
Cc1cc(C)n(-c2nnc3n2N=C(c2c[nH]c4ccccc24)CS3)n1	55.1	17.8	57.7	17.2	17.1*	-0.21
COC(=O)C1=C(C)NC2=C(C(=O)CCC2)C1c1ccccn1 (stereo not drawn)	105.6	·	107.3	·	106.1	·
CN(C)S(=O)(=O)c1ccc(C(=O)Nc2nnc(-c3ccc4c(c3)CCCC4)o2)cc1	71.3	15.0	39.5	14.6	27.9*	·
COc1cccc(C(c2c(NC(=O)c3ccccc3)sc(C)c2C)N2CCN(C)CC2)c1 (stereo not drawn)	·	17.4	·	15.2	·	·
CN(CC(=O)Nc1nc2ccccc2s1)S(=O)(=O)c1ccc(Br)cc1	91.1	62.1	83.8	82.8	95.5	-1.49
CCN(CC)CCOc1ncnc2c1oc1ccccc12	96.4	95.0	89.6	104.2	83.9	2.03
